This is a sample that favours compounds with a hit; in the whole collection about 2% have one here.
XiGFP reactiv: activators of inactive X chromosome reactivation, primary screen, imaging, XiGFP fibroblasts, GFP high-content imaging, set 2. XiGFP mouse fibroblasts, % GFP-positive cells imaging, 3 d; cells co-treated with 5-aza-dC sensitizer; scaled so ellipticine positive control = 100%. activation, % at 7.58 µM. 360,000 tested, 0.055% active;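 active = mean normalized replicate activation at least 10% and every replicate at or above 10%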
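System: 68-5-11 XiGFP fibroblast line; Timing: 3 days compound exposure; Compound dosing: one concentration, pinned; Benchmarks: positive control ellipticine, 6 µM final; Buffer or medium: DMEM containing 5-aza-dC.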
Ecoli rRNA inh: reduced GFP signal of wild-type E. coli, primary screen, bacterial rRNA inhibitor project, GFP/RFP fluorescence, OD600, single point; E. coli WT GFP vs humanized-ribosome RFP mutants, 24 h; stronger effect = lower value; DMSO median 0, no signal -100; GFP signal change (wild-type ribosome), % (test concentration not listed); 350,000 tested, 1.6% active; AID 720706, 2013;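 active = significant combined selectivity score with lowered wild-type GFP, culture density cut under 30%, mutant RFP and density less affected; inactive = any of these conditions unmet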
PglD inh: C. jejuni PglD acetyltransferase inhibitors, primary screen, biochemical, DTNB colorimetric, single point; UDP-N-acetylbacillosamine N-acetyltransferase PglD (Campylobacter jejuni); purified PglD enzyme, DTNB colorimetric CoA detection; inhibition, % at 12.5 µM; 360,000 tested, 0.098% active; AID 602405, 2012; in the data active = inhibition above about 16%, passing the limit was not always enough
RAD54 branch: inhibitors of human RAD54 branch migration, primary screen, biochemical, fluorescence, single point; 360,000 tested, 0.14% active; RAD54 Holliday junction branch migration, FAM/BHQ fluorescence; inhibition, % at 10.4 µM;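 active = mean normalized replicate activity at least 40 and at least half of replicates scoring 40 or more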;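 also: inhibitors cause a drop in the FAM fluorescence signal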
RAD52 inh: RAD52 DNA annealing inhibitors, primary screen, biochemical, FRET, single point, set 2; recombinant RAD52 DNA annealing, FRET fluorescence; inhibition, % at 18.7 µM; 360,000 tested, 0.46% active; AID 651710, 2012;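 active = every replicate showing at least 50% inhibition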
E-sel inducer: E-selectin induction in HUVECs, primary screen, imaging, HUVEC, immunofluorescence imaging, single point; P16581; normalized: neutral wells 0, TNF-alpha wells 100; activation, % at 7.58 µM; 260,000 tested, 0.37% active; AID 686992, 2013;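 active = mean E-selectin-positive cell signal at least 10% of the positive control, reached in at least 60% of replicates, without over 20% cell loss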
Target sequence (P16581 whole entry, looked up): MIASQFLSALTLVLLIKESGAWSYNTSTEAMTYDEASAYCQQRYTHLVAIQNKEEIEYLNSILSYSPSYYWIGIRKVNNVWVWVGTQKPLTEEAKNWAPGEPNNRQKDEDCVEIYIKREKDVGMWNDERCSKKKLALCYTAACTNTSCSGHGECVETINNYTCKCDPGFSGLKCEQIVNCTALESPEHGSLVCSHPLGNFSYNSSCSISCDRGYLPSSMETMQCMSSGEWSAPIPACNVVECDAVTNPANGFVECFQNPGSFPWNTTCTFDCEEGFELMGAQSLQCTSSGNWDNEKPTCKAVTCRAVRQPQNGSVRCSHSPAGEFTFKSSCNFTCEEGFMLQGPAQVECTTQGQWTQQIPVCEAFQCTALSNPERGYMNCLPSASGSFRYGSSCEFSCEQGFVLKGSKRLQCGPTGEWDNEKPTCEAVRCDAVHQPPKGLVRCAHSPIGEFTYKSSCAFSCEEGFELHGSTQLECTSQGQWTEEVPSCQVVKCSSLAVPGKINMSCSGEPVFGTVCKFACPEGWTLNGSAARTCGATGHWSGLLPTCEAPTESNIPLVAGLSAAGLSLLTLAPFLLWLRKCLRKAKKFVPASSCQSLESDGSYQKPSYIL
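Assay system: HUVEC, human umbilical vein endothelial cells / Amount: 3,000 HUVEC/well / Controls: TNF-alpha positive control, DMSO neutral control / Compound dosing: single concentration / Medium: EGM-2 over gelatin coat / Evaluation: percent E-selectin-positive cells / Signal: immunofluorescence imaging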
A number is an active result.

How did O=C(/C=C/c1cn(CC(O)CN2CCCCC2)c2ccccc12)c1ccccc1 (stereo unspecified) do in these assays?
XiGFP reactiv: inactive; Ecoli rRNA inh: -38; RAD52 inh: inactive

What do the screens show for `COc1ccc(C2CC(c3cccs3)=NN2S(C)(=O)=O)cc1` (stereo unspecified)?
XiGFP reactiv: inactive; Ecoli rRNA inh: inactive; PglD inh: inactive; RAD54 branch: inactive; RAD52 inh: inactive; E-sel inducer: inactive

What do the screens show for `CC(=O)c1c(C)[nH]c(C(=O)COC(=O)c2cc(S(=O)(=O)N(C)c3ccccc3)ccc2Cl)c1C`?
XiGFP reactiv: inactive; Ecoli rRNA inh: -27.8; RAD52 inh: inactive; E-sel inducer: inactive

How did Cc1sc2ncn(CC(=O)Nc3cccc(S(N)(=O)=O)c3)c(=O)c2c1-c1ccccc1 do in these assays?
XiGFP reactiv: inactive; Ecoli rRNA inh: -29; PglD inh: inactive; RAD54 branch: inactive; RAD52 inh: inactive

How did C[C@H]1CN([C@@H](C)CO)C(=O)Cc2cc(NC(=O)Cc3cn(C)c4ccccc34)ccc2O[C@@H]1CN(C)C(=O)Nc1ccc(C(F)(F)F)cc1 do in these assays?
XiGFP reactiv: inactive; Ecoli rRNA inh: inactive; PglD inh: inactive; RAD54 branch: inactive; RAD52 inh: inactive; E-sel inducer: 50

Results for c1ccc(-c2cnn3c(-c4ccccc4)c(-c4ccccc4)nc3n2)cc1 ?
XiGFP reactiv: 98.9

Results for O=C(Cc1ccccn1)N[C@@H]1CC[C@@H](CCn2cc(-c3cccnc3)nn2)O[C@H]1CO ?
XiGFP reactiv: inactive; Ecoli rRNA inh: inactive; PglD inh: inactive; RAD54 branch: inactive; RAD52 inh: inactive; E-sel inducer: inactive

How did CCOC(=O)N1CCN(c2c(N3CCOCC3)c(=O)c2=O)CC1 do in these assays?
XiGFP reactiv: inactive; Ecoli rRNA inh: inactive; PglD inh: inactive; RAD54 branch: inactive; RAD52 inh: inactive; E-sel inducer: 204

How did Cc1ccc(C)c(-c2cc(C(=O)N/N=C/c3cccnc3)c3ccccc3n2)c1 do in these assays?
XiGFP reactiv: inactive; Ecoli rRNA inh: -20; PglD inh: inactive; RAD54 branch: inactive; RAD52 inh: inactive

Results for CCn1nnc(NC(=S)NC(=O)c2ccc(-c3cccc(Cl)c3)o2)n1 ?
XiGFP reactiv: inactive; Ecoli rRNA inh: -21.4; PglD inh: inactive; RAD54 branch: inactive; RAD52 inh: inactive

How did Cc1c(Nc2cc(Cl)c3nonc3c2[N+](=O)[O-])c(=O)n(-c2ccccc2)n1C do in these assays?
XiGFP reactiv: 19; Ecoli rRNA inh: inactive; RAD52 inh: inactive

How did C[C@H]1CN([C@@H](C)CO)C(=O)CCCn2cc(nn2)CO[C@H]1CN(C)S(=O)(=O)c1cccc(C#N)c1 do in these assays?
XiGFP reactiv: inactive; Ecoli rRNA inh: inactive; RAD52 inh: inactive; E-sel inducer: inactive

How did COc1ccc(N2CCN(S(=O)(=O)c3ccc(OC)cc3)CC2)cc1 do in these assays?
Ecoli rRNA inh: inactive; PglD inh: inactive; RAD54 branch: inactive; RAD52 inh: inactive

Results for O=C(O)c1c(C(=O)O)c(-c2ccc(Cl)c(Cl)c2)n2c1CSC2 ?
XiGFP reactiv: inactive; Ecoli rRNA inh: inactive; PglD inh: inactive; RAD54 branch: inactive; RAD52 inh: inactive; E-sel inducer: 58

What do the screens show for `O=C(NC1CCCCC1)N1CC(=O)N2[C@H](CO)[C@H](c3ccc(-c4cccnc4)cc3)[C@H]2C1`?
XiGFP reactiv: inactive; Ecoli rRNA inh: inactive; RAD52 inh: inactive; E-sel inducer: inactive

What do the screens show for `COC1=C/C(=C/c2c(N)n3cc(C)sc3nc2=O)C=CC1=O`?
XiGFP reactiv: inactive; Ecoli rRNA inh: inactive; PglD inh: inactive; RAD54 branch: inactive; RAD52 inh: inactive; E-sel inducer: inactive

What do the screens show for `Cc1ccc(S(=O)(=O)Nc2ccc3c(c2)C(=O)N([C@@H](C)CO)C[C@@H](C)[C@@H](CN(C)S(=O)(=O)c2ccc(Cl)cc2)O3)cc1`?
XiGFP reactiv: inactive; Ecoli rRNA inh: inactive; RAD52 inh: inactive; E-sel inducer: inactive

What do the screens show for `CCN(CC)c1ccc2nc3ccccc3[n+](CC)c2c1`?
PglD inh: inactive; RAD54 branch: 54

What do the screens show for `COc1ccc(NC(=O)N(C)C[C@H]2Oc3ccc(NC(=O)CCCCCC(=O)Nc4ccccc4N)cc3CC(=O)N([C@@H](C)CO)C[C@H]2C)cc1`?
XiGFP reactiv: inactive; Ecoli rRNA inh: inactive; PglD inh: inactive; RAD54 branch: inactive; RAD52 inh: inactive; E-sel inducer: 32

How did CCOC(=O)CCc1c(C)nc(SCC(=O)O)c(C#N)c1C do in these assays?
PglD inh: inactive; RAD54 branch: inactive

Results for C[C@@H]1CN([C@@H](C)CO)C(=O)c2cc(NS(=O)(=O)c3ccccc3)ccc2O[C@@H]1CN(C)C(=O)Nc1ccc(C(F)(F)F)cc1 ?
XiGFP reactiv: inactive; Ecoli rRNA inh: inactive; E-sel inducer: inactive

How did O=C(N[C@@H]1CC[C@@H](CCn2cc(Cc3ccccc3)nn2)O[C@@H]1CO)c1cnccn1 do in these assays?
XiGFP reactiv: inactive; Ecoli rRNA inh: inactive; PglD inh: inactive; RAD54 branch: inactive; RAD52 inh: inactive; E-sel inducer: inactive

How did COc1ccc(SC2=C[C@@]3(O)CC[C@@H](O)[C@@](Sc4ccc(OC)cc4)(C2=O)[C@H]3O)cc1 do in these assays?
XiGFP reactiv: inactive; Ecoli rRNA inh: inactive; RAD52 inh: inactive; E-sel inducer: inactive

Results for O=C(NCc1ccc(F)cc1)c1ccccc1OCc1ccccc1 ?
XiGFP reactiv: inactive; Ecoli rRNA inh: -38; PglD inh: inactive; RAD54 branch: inactive; RAD52 inh: inactive

How did CCOC(=O)CCc1nc2ccccc2[nH]1 do in these assays?
Ecoli rRNA inh: inactive; PglD inh: inactive; RAD54 branch: inactive; RAD52 inh: inactive

Assay outcomes (PubChem BioAssay)
